Test results as given in ChEMBL document CHEMBL4393701, “Appendix A. dithioloquinolinethiones as new potential multitargeted antibacterial and antifungal agents: Synthesis, biological evaluation and molecular docking studies” (2019).
In brackets after ≈: the same amount, converted by molar mass.

What was measured:
[1] = system: Penicillium cyclopium; assay: Fungicidal activity against Penicillium verrucosum var. cyclopium food isolate incubated for 72 hrs followed by sub-culturing on broth malt medium and measured after 72 hrs; type: functional
Procedure, shortened: (§1)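 After 72 h exposure in malt broth, 2 µL from test wells was subcultured into wells holding 100 µL broth and incubated a further 72 h at 28 °C. MFC is the lowest concentration with no visible growth, taken as 99.5% kill of the original inoculum. Three independent experiments in duplicate.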

[2] = system: Bacillus cereus; assay: Bactericidal activity against Bacillus cereus clinical isolate incubated for 24 hrs followed by re-plating on tryptic soy broth; type: functional
Procedure, shortened: (§2)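 Bacteria were grown in tryptic soy broth, 1.0×10^4 CFU per well, with compounds in 5% DMSO at 0.001-1.0 mg/ml for 24 h at 37 °C. Then 10 µL was subcultured into fresh TSB. MBC is the lowest concentration showing no growth after subculture, taken as 99.5% kill of the original inoculum. Duplicates, repeated three times.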

[3] = system: Pseudomonas aeruginosa; assay: Antibacterial activity against Pseudomonas aeruginosa ATCC 27853 after 24 hrs by iodonitrotetrazolium chloride dye based microdilution method; type: functional; settings: ATCC 27853, 24 h
Procedure, shortened: (§3)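 Fresh overnight cultures adjusted spectrophotometrically to 1×10^5 CFU/mL, giving 1.0×10^4 CFU per well in tryptic soy broth. Compounds were dissolved in 5% DMSO and tested at 0.001-1.0 mg/ml by serial dilution; 5% DMSO was the negative control. After 24 h at 37 °C, 0.2 mg/mL INT solution was added for 30 min at 37 °C and OD read at 655 nm. MIC is the lowest concentration giving significant growth inhibition versus the positive control. Duplicates, repeated three times.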

[4] = system: Aspergillus versicolor; assay: Fungicidal activity against Aspergillus versicolor ATCC 11730 incubated for 72 hrs followed by sub-culturing on broth malt medium and measured after 72 hrs; type: functional; settings: ATCC 11730, 72 h; procedure, shortened: as §1
[5] = system: Bacillus cereus; assay: Antibacterial activity against Bacillus cereus clinical isolate after 24 hrs by iodonitrotetrazolium chloride dye based microdilution assay; type: functional; procedure, shortened: as §3
[6] = system: Staphylococcus aureus; assay: Antibacterial activity against Staphylococcus aureus ATCC 6538 after 24 hrs by iodonitrotetrazolium chloride dye based microdilution method; type: functional; settings: ATCC 6538, 24 h; procedure, shortened: as §3
[7] = system: Aspergillus ochraceus; assay: Antifungal activity against Aspergillus ochraceus ATCC 12066 after 72 hrs by microdilution technique; type: functional; settings: ATCC 12066, 72 h
Procedure, shortened: (§4)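 Spores were washed off malt agar with 0.85% saline containing 0.1% Tween 80 and adjusted to about 1.0×10^5 per well. Compounds in 5% DMSO were serially diluted (0.001-1.0 mg/ml) in malt broth with inoculum. Plates were shaken at 160 rpm for 72 h at 28 °C. MIC is the lowest concentration without visible growth under a binocular microscope. Three independent experiments in duplicate.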

[8] = system: Salmonella typhimurium; assay: Bactericidal activity against Salmonella typhimurium ATCC 13311 incubated for 24 hrs followed by re-plating on tryptic soy broth; type: functional, Salmonella enterica subsp. enterica serovar Typhimurium; settings: Salmonella enterica, ATCC 13311, 24 h; procedure, shortened: as §2
[9] = system: Aspergillus versicolor; assay: Antifungal activity against Aspergillus versicolor ATCC 11730 after 72 hrs by microdilution method; type: functional; settings: ATCC 11730, 72 h; procedure, shortened: as §4
[10] = system: Listeria monocytogenes; assay: Antibacterial activity against Listeria monocytogenes NCTC 7973 after 24 hrs by iodonitrotetrazolium chloride dye based microdilution method; type: functional; settings: NCTC 7973, 24 h; procedure, shortened: as §3
[11] = system: Penicillium ochrochloron; assay: Antifungal activity against Penicillium ochrochloron ATCC 9112 after 72 hrs by microdilution technique; type: functional; settings: ATCC 9112, 72 h; procedure, shortened: as §4
[12] = system: Micrococcus flavus; assay: Antibacterial activity against Micrococcus flavus ATCC 10240 after 24 hrs by iodonitrotetrazolium chloride dye based microdilution method; type: functional; settings: ATCC 10240, 24 h; procedure, shortened: as §3
[13] = system: Escherichia coli; assay: Antibacterial activity against Escherichia coli ATCC 35210 after 24 hrs by iodonitrotetrazolium chloride dye based microdilution method; type: functional; settings: ATCC 35210, 24 h; procedure, shortened: as §3
[14] = system: Enterobacter cloacae; assay: Antibacterial activity against Enterobacter cloacae clinical isolate after 24 hrs by iodonitrotetrazolium chloride dye based microdilution method; type: functional; procedure, shortened: as §3
[15] = system: Escherichia coli; assay: Bactericidal activity against Escherichia coli ATCC 35210 incubated for 24 hrs followed by re-plating on tryptic soy broth; type: functional; settings: ATCC 35210, 24 h; procedure, shortened: as §2
[16] = system: Salmonella typhimurium; assay: Antibacterial activity against Salmonella typhimurium ATCC 13311 after 24 hrs by iodonitrotetrazolium chloride dye based microdilution method; type: functional, Salmonella enterica subsp. enterica serovar Typhimurium; settings: Salmonella enterica, ATCC 13311, 24 h; procedure, shortened: as §3
[17] = system: Micrococcus flavus; assay: Bactericidal activity against Micrococcus flavus ATCC 10240 incubated for 24 hrs followed by re-plating on tryptic soy broth; type: functional; settings: ATCC 10240, 24 h; procedure, shortened: as §2
[18] = system: Aspergillus niger; assay: Antifungal activity against Aspergillus niger ATCC 6275 after 72 hrs by microdilution technique; type: functional; settings: ATCC 6275, 72 h; procedure, shortened: as §4
[19] = system: Staphylococcus aureus; assay: Bactericidal activity against Staphylococcus aureus ATCC 6538 incubated for 24 hrs followed by re-plating on tryptic soy broth; type: functional; settings: ATCC 6538, 24 h; procedure, shortened: as §2
[20] = Fungicidal activity against Penicillium funiculosum ATCC 36839 incubated for 72 hrs followed by sub-culturing on broth malt medium and measured after 72 hrs; type: functional; settings: Talaromyces pinophilus, ATCC 36839, 72 h; procedure, shortened: as §1
[21] = system: Trichoderma viride; assay: Antifungal activity against Trichoderma viride IAM 5061 after 72 hrs by microdilution technique; type: functional; settings: IAM 5061, 72 h; procedure, shortened: as §4
[22] = system: Pseudomonas aeruginosa; assay: Bactericidal activity against Pseudomonas aeruginosa ATCC 27853 incubated for 24 hrs followed by re-plating on tryptic soy broth; type: functional; settings: ATCC 27853, 24 h; procedure, shortened: as §2
[23] = system: Aspergillus niger; assay: Fungicidal activity against Aspergillus niger ATCC 6275 incubated for 72 hrs followed by sub-culturing on broth malt medium and measured after 72 hrs; type: functional; settings: ATCC 6275, 72 h; procedure, shortened: as §1
[24] = system: Trichoderma viride; assay: Fungicidal activity against Trichoderma viride IAM 5061 incubated for 72 hrs followed by sub-culturing on broth malt medium and measured after 72 hrs; type: functional; settings: IAM 5061, 72 h; procedure, shortened: as §1
[25] = system: Aspergillus ochraceus; assay: Fungicidal activity against Aspergillus ochraceus ATCC 12066 incubated for 72 hrs followed by sub-culturing on broth malt medium and measured after 72 hrs; type: functional; settings: ATCC 12066, 72 h; procedure, shortened: as §1
[26] = system: Aspergillus fumigatus; assay: Fungicidal activity against Aspergillus fumigatus ATCC 1022 incubated for 72 hrs followed by sub-culturing on broth malt medium and measured after 72 hrs; type: functional; settings: ATCC 1022, 72 h; procedure, shortened: as §1
[27] = system: Listeria monocytogenes; assay: Bactericidal activity against Listeria monocytogenes NCTC 7973 incubated for 24 hrs followed by re-plating on tryptic soy broth; type: functional; settings: NCTC 7973, 24 h; procedure, shortened: as §2
[28] = system: Enterobacter cloacae; assay: Bactericidal activity against Enterobacter cloacae incubated for 24 hrs followed by re-plating on tryptic soy broth; type: functional; procedure, shortened: as §2
[29] = system: Penicillium ochrochloron; assay: Fungicidal activity against Penicillium ochrochloron ATCC 9112 incubated for 72 hrs followed by sub-culturing on broth malt medium and measured after 72 hrs; type: functional; settings: ATCC 9112, 72 h; procedure, shortened: as §1
[30] = system: Penicillium cyclopium; assay: Antifungal activity against Penicillium verrucosum var. cyclopium food isolate after 72 hrs by microdilution technique; type: functional; procedure, shortened: as §4
[31] = system: Aspergillus fumigatus; assay: Antifungal activity against Aspergillus fumigatus ATCC 1022 after 72 hrs by microdilution technique; type: functional; settings: ATCC 1022, 72 h; procedure, shortened: as §4
[32] = Antifungal activity against Penicillium funiculosum ATCC 36839 after 72 hrs by microdilution technique; type: functional; settings: Talaromyces pinophilus, ATCC 36839, 72 h; procedure, shortened: as §4

Structure (SMILES)	MFC [1] [×10⁻² mM]	MBC [2] [µM]	MIC [3] [µM]	MFC [4] [×10⁻² mM]	MIC [5] [µM]	MIC [6] [µM]	MIC [7] [×10⁻² mM]	MIC [9] [×10⁻² mM]	MIC [11] [×10⁻² mM]	MIC [18] [×10⁻² mM]	MFC [20] [×10⁻² mM]	MIC [21] [×10⁻² mM]	MFC [23] [×10⁻² mM]	MFC [24] [×10⁻² mM]	MFC [25] [×10⁻² mM]	MFC [26] [×10⁻² mM]	MFC [29] [×10⁻² mM]	MIC [30] [×10⁻² mM]	MIC [31] [×10⁻² mM]	MIC [32] [×10⁻² mM]	further results
COc1cc2c3c(c1)-c1c(ssc1=S)C(C)(C)N3C(=O)/C2=C1\SC(=S)NC1=O	51.6	129 (≈ 59.9 µg/mL)	129 (≈ 60 µg/mL)	25.8	64.6 (≈ 30 µg/mL)	64.6 (≈ 30 µg/mL)	1.72	12.9	3.23	25.8	25.8	1.72	51.6	3.23	3.23	51.6	6.46	25.8	25.8	12.9	MBC [8]: 129 µM (≈ 60 µg/mL); MIC [10]: 258 µM (≈ 120 µg/mL); MIC [12]: 96.9 µM (≈ 45 µg/mL); MIC [13]: 96.9 µM (≈ 45 µg/mL); MIC [14]: 64.6 µM (≈ 30 µg/mL); MBC [15]: 129 µM (≈ 59.9 µg/mL); MIC [16]: 64.6 µM (≈ 30 µg/mL); MBC [17]: 129 µM (≈ 59.9 µg/mL); MBC [19]: 129 µM (≈ 59.9 µg/mL); MBC [22]: 258 µM (≈ 120 µg/mL); MBC [27]: 517 µM (≈ 240 µg/mL); MBC [28]: 129 µM (≈ 59.9 µg/mL)
CC1(C)c2ssc(=S)c2-c2ccccc2N1C(=O)CN1C(=O)CCC1=O	29.7	74.2 (≈ 30 µg/mL)	37.1 (≈ 15 µg/mL)	29.7	37.1 (≈ 15 µg/mL)	37.1 (≈ 15 µg/mL)	14.8	14.8	0.99	7.42	29.7	1.48	14.8	1.98	29.7	14.8	1.98	14.8	11.1	11.1	MBC [8]: 74.2 µM (≈ 30 µg/mL); MIC [10]: 37.1 µM (≈ 15 µg/mL); MIC [12]: 37.1 µM (≈ 15 µg/mL); MIC [13]: 37.1 µM (≈ 15 µg/mL); MIC [14]: 37.1 µM (≈ 15 µg/mL); MBC [15]: 74.2 µM (≈ 30 µg/mL); MIC [16]: 37.1 µM (≈ 15 µg/mL); MBC [17]: 74.2 µM (≈ 30 µg/mL); MBC [19]: 74.2 µM (≈ 30 µg/mL); MBC [22]: 74.2 µM (≈ 30 µg/mL); MBC [27]: 74.2 µM (≈ 30 µg/mL); MBC [28]: 74.2 µM (≈ 30 µg/mL)
c1ccc(-c2ccc(C(c3ccccc3)n3ccnc3)cc2)cc1 (stereo not given) [BIFONAZOLE]	64			64			48	48	64	48	64	64	64	80	80	64	80	48	48	48	
